Experimental data as given in ChEMBL document CHEMBL4316602, “Investigating the promiscuity of the chloramphenicol nitroreductase from Haemophilus influenzae towards the reduction of 4-nitrobenzene derivatives” (Bioorg Med Chem Lett, 2019).
Values belong to the molecule of their own block, whether it stands above or below them.

What was measured:
Type in all cases: ADME
[1] = Substrate activity at recombinant Haemophilus influenzae Chloramphenicol nitroreductase expressed in Escherichia coli assessed as 4-aminoether formation at 1 mM measured after 24 hrs at pH 8 under 37 degC by LC-MS analysis; conditions: pH 8, 24 h, 1000 µM
In short: (§1)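 50 mM Tris-HCl pH 8.0 holding 1 mM nitro compound, 5 µM CNR and 100 µM NADPH. NADPH is regenerated by 40 mM glucose plus 4 µM glucose dehydrogenase. Incubated 24 h at 37 °C, then extracted with EtOAc, dried, redissolved in MeOH and analysed by LCMS for reduction products.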

[2] = Substrate activity at recombinant Haemophilus influenzae Chloramphenicol nitroreductase expressed in Escherichia coli assessed as hydroxylamine formation at 1 mM measured after 24 hrs at pH 8 under 37 degC by LC-MS analysis; conditions: pH 8, 24 h, 1000 µM; in short: as §1
[3] = Substrate activity at recombinant Haemophilus influenzae Chloramphenicol nitroreductase expressed in Escherichia coli assessed as benzoic acid formation at 1 mM measured after 24 hrs at pH 8 under 37 degC by LC-MS analysis; conditions: pH 8, 24 h, 1000 µM; in short: as §1
[4] = Substrate activity at recombinant Haemophilus influenzae Chloramphenicol nitroreductase expressed in Escherichia coli at 150 uM measured at 30 sec interval for 60 mins in presence of NADPH at pH 8; conditions: pH 8, 1 h
In short: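 Each nitro compound at 150 µM in 50 mM Tris-HCl pH 8.0 with 1.0 mM NADPH. Started with 1 µM CNR and read at 340 nm (NADPH) every 30 s for 60 min. Initial rates were taken from the first 5 min and expressed as % of the chloramphenicol rate.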

[5] = Substrate activity at recombinant Haemophilus influenzae Chloramphenicol nitroreductase expressed in Escherichia coli at 150 uM measured at 30 sec interval for 60 mins in presence of NADPH at 50 degC; conditions: 1 h
[6] = test system: Chloramphenicol nitroreductase; test: Substrate activity at recombinant Haemophilus influenzae Chloramphenicol nitroreductase expressed in Escherichia coli assessed as Km measured at 30 sec interval for 30 mins in presence of NADPH at 37 degC by Michaelis-Menton plot analysis
In short: (§2)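 Chloramphenicol varied 0–2500 µM (0, 1, 5, 10, 50, 100, 250, 500, 2500) with 0.4 µM CNR, 750 µM NADPH, 50 mM Tris-HCl pH 8.0, at 37 or 50 °C. NADPH consumption was followed at 340 nm every 30 s for 30 min. Initial rates came from the first 2–5 min, fitted to Michaelis–Menten for kcat and Km.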

[7] = test system: Chloramphenicol nitroreductase; test: Substrate activity at recombinant Haemophilus influenzae Chloramphenicol nitroreductase expressed in Escherichia coli assessed as Km measured at 30 sec interval for 30 mins in presence of NADPH at 50 degC by Michaelis-Menton plot analysis; in short: as §2
[8] = Substrate activity at recombinant Haemophilus influenzae Chloramphenicol nitroreductase expressed in Escherichia coli assessed as Kcat measured at 30 sec interval for 30 mins in presence of NADPH at 37 degC by Michaelis-Menton plot analysis; conditions: 0.5 h; in short: as §2
[9] = Substrate activity at recombinant Haemophilus influenzae Chloramphenicol nitroreductase expressed in Escherichia coli assessed as Kcat measured at 30 sec interval for 30 mins in presence of NADPH at 50 degC by Michaelis-Menton plot analysis; conditions: 0.5 h; in short: as §2
[10] = Substrate activity at recombinant Haemophilus influenzae Chloramphenicol nitroreductase expressed in Escherichia coli assessed as ratio Kcat to Km measured at 30 sec interval for 30 mins in presence of NADPH at 37 degC by Michaelis-Menton plot analysis; conditions: 0.5 h; in short: as §2
[11] = Substrate activity at recombinant Haemophilus influenzae Chloramphenicol nitroreductase expressed in Escherichia coli assessed as ratio of Kcat to Km measured at 30 sec interval for 30 mins in presence of NADPH at 50 degC by Michaelis-Menton plot analysis; conditions: 0.5 h; in short: as §2

Activity [1]: Active | Activity [2]: Active
Compound: O=[N+]([O-])c1ccc(COCc2ccc(Br)cc2)cc1

Activity [3]: Active
Compound: O=C(OCc1ccc([N+](=O)[O-])cc1)c1ccc(Cl)cc1F

Activity [4]: Active | Activity [5]: Active | Km at 0.5 h [6]: 273 µM | Km at 0.5 h [7]: 191 µM | Kcat [8]: 61 s⁻¹ | Kcat [9]: 65 s⁻¹ | Kcat/Km [10]: 220000 M⁻¹ s⁻¹ | Kcat/Km [11]: 340000 M⁻¹ s⁻¹
Compound: O=C(N[C@H](CO)[C@H](O)c1ccc([N+](=O)[O-])cc1)C(Cl)Cl [CHLORAMPHENICOL]

Activity [3]: Active
Compound: O=C(OCc1ccc([N+](=O)[O-])cc1)c1ccc(Cl)cc1
